Measured values taken from ChEMBL document CHEMBL4257498, “Antitumor effects of melanin from Lachnum YM226 and its derivative in H22 tumor-bearing mice” (Medchemcomm, 2018).
The source made the active and inactive calls. The rule behind the calls is not given here.

Legend:
Mus musculus [1] = assay: Toxicity in Kunming mouse implanted with mouse H22 cells assessed as increase in body weight at 50 mg/kg, ig once daily for 12 days measured every 3 days during compound dosing; format: organism-based; conditions: in vivo, po
Outline: (§1)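 H22 sc tumor-bearing mice were dosed intragastrically once daily for 12 days (0.2 mL, n = 10). Mice were weighed every three days and doses adjusted accordingly. Body weight gain = (final – initial body weight)/initial body weight.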

H22 [2] = assay: Antitumor activity against mouse H22 cells implanted in Kunming mouse assessed as decrease in nuclear to cytoplasmic ratio at 50 to 200 mg/kg, ig once daily for 12 days measured at 24 hrs post last dose by hematoxylin and eosin staining based microscopic method; format: functional, organism-based
Outline: (§2)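 H22 cells given 0.2 mL of 1 × 10^6 cells per mL subcutaneously in the right axilla. Treatment began on day 3, […]. Dosing was intragastric in saline, once daily for 12 days, n = 10 per group. Mice were killed 24 h after the last dose. Tumors were fixed in buffered neutral 10% formalin, paraffin-embedded, cut at 4 μm, HE-stained and examined by light microscopy at 400×.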

Mus musculus [3] = assay: Immunosuppressive effect in Kunming mouse implanted with mouse H22 cells assessed as liver index at 200 mg/kg, ig once daily for 12 days measured at 24 hrs post last dose (reference value: 4.17 +/- 0.68%); format: ADME, organism-based; conditions: in vivo, po
Mus musculus [4] = assay: Renal toxicity in Kunming mouse implanted with mouse H22 cells assessed as increase in serum UA level at 50 to 200 mg/kg, ig once daily for 12 days measured at 24 hrs post last dose; format: organism-based; conditions: in vivo, po
Outline: (§3)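 Mice bore sc H22 tumors and received intragastric doses once daily for 12 days (n = 10). Blood was drawn from the orbital venous plexus 24 h after the last dose. It was allowed to clot and centrifuged at 3000g for 10 min, and the serum was stored at –80 °C. AST, ALT, CRE, BUN and UA were measured with commercial kits.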

Mus musculus [5] = assay: Hepatotoxicity in Kunming mouse implanted with mouse H22 cells assessed as increase in serum AST level at 50 to 200 mg/kg, ig once daily for 12 days measured at 24 hrs post last dose; format: toxicity, organism-based; conditions: in vivo, po; outline: as §3
Mus musculus [6] = assay: Immunostimulatory activity in Kunming mouse implanted with mouse H22 cells assessed as increase in serum IL-6 level at 200 mg/kg, ig once daily for 12 days measured at 24 hrs post last dose by ELISA; format: functional, organism-based
Outline: (§4)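 Serum came from H22 sc tumor-bearing mice dosed intragastrically once daily for 12 days, collected 24 h after the last dose from the orbital plexus (3000g, 10 min, stored at –80 °C). IL-2, IL-6, TNF-α, IFN-γ, VEGF and bFGF were measured by commercial ELISA kits following the manufacturer's protocol.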

H22 [7] = assay: Antitumor activity against mouse H22 cells implanted in Kunming mouse assessed as decrease in hepatoma cell density at 200 mg/kg, ig once daily for 12 days measured at 24 hrs post last dose by hematoxylin and eosin staining based microscopic method; format: functional, organism-based; outline: as §2
Mus musculus [8] = assay: Renal toxicity in Kunming mouse implanted with mouse H22 cells assessed as increase in serum BUN level at 50 to 200 mg/kg, ig once daily for 12 days measured at 24 hrs post last dose; format: organism-based; conditions: in vivo, po; outline: as §3
Mus musculus [9] = assay: Immunosuppressive effect in Kunming mouse implanted with mouse H22 cells assessed as spleen index at 200 mg/kg, ig once daily for 12 days measured at 24 hrs post last dose (reference value: 0.54 +/- 0.09%); format: ADME, organism-based; conditions: in vivo, po
Mus musculus [10] = assay: Decrease in serum bFGF level in Kunming mouse implanted with mouse H22 cells at 50 to 200 mg/kg, ig once daily for 12 days measured at 24 hrs post last dose by ELISA; format: functional, organism-based; outline: as §4
Mus musculus [11] = assay: Decrease in serum VEGF level in Kunming mouse implanted with mouse H22 cells at 50 to 200 mg/kg, ig once daily for 12 days measured at 24 hrs post last dose by ELISA; format: functional, organism-based; outline: as §4
Mus musculus [12] = assay: Renal toxicity in Kunming mouse implanted with mouse H22 cells assessed as increase in serum CRE level at 50 to 200 mg/kg, ig once daily for 12 days measured at 24 hrs post last dose; format: organism-based; conditions: in vivo, po; outline: as §3
H22 [13] = assay: Antitumor activity against mouse H22 cells implanted in Kunming mouse assessed as necrotic and apoptotic region at 50 to 200 mg/kg, ig once daily for 12 days measured at 24 hrs post last dose by hematoxylin and eosin staining based microscopic method; format: functional, organism-based; outline: as §2
Mus musculus [14] = assay: Hepatotoxicity in Kunming mouse implanted with mouse H22 cells assessed as increase in serum ALT level at 50 to 200 mg/kg, ig once daily for 12 days measured at 24 hrs post last dose; format: toxicity, organism-based; conditions: in vivo, po; outline: as §3
H22 [15] = assay: Antitumor activity against mouse H22 cells implanted in Kunming mouse assessed as tumor growth inhibition administered ig once daily for 12 days measured at 24 hrs post last dose; format: functional
Outline: (§5)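 Sc H22 implant (0.2 mL, 1 × 10^6 cells per mL, right axilla). Intragastric dosing started 3 days later, once daily for 12 days in 0.2 mL; saline control; 10 mice per group. Tumors were excised and weighed 24 h after the last dose. Inhibition rate = (1 – mean treated tumor weight/mean model tumor weight) × 100%. Caliper volume taken every 2 days as A × B2/2.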

Mus musculus [16] = assay: Immunostimulatory activity in Kunming mouse implanted with mouse H22 cells assessed as increase in serum IL-2 level at 200 mg/kg, ig once daily for 12 days measured at 24 hrs post last dose by ELISA; format: functional, organism-based; outline: as §4
Mus musculus [17] = assay: Immunosuppressive effect in Kunming mouse implanted with mouse H22 cells assessed as thymus index at 200 mg/kg, ig once daily for 12 days measured at 24 hrs post last dose (reference value: 0.13 +/- 0.06%); format: ADME, organism-based; conditions: in vivo, po
Mus musculus [18] = assay: Immunosuppressive effect in Kunming mouse implanted with mouse H22 cells assessed as liver index at 50 mg/kg, ig once daily for 12 days measured at 24 hrs post last dose (reference value: 4.17 +/- 0.68%); format: ADME, organism-based; conditions: in vivo, po
Mus musculus [19] = assay: Immunosuppressive effect in Kunming mouse implanted with mouse H22 cells assessed as spleen index at 50 mg/kg, ig once daily for 12 days measured at 24 hrs post last dose (reference value: 0.54 +/- 0.09%); format: ADME, organism-based; conditions: in vivo, po
Mus musculus [20] = assay: Immunostimulatory activity in Kunming mouse implanted with mouse H22 cells assessed as increase in serum TNFalpha level at 200 mg/kg, ig once daily for 12 days measured at 24 hrs post last dose by ELISA; format: functional, organism-based; outline: as §4
H22 [21] = assay: Antitumor activity against mouse H22 cells implanted in Kunming mouse assessed as tumor growth inhibition at 200 mg/kg, ig once daily for 12 days measured at 24 hrs post last dose relative to control; format: functional; conditions: H22, po, read-out: TGI; outline: as §5
Mus musculus [22] = assay: Decrease in tumor hemorrhage in Kunming mouse implanted with mouse H22 cells at 50 to 200 mg/kg, ig once daily for 12 days measured at 24 hrs post last dose by hematoxylin and eosin staining based microscopic method; format: functional, organism-based; outline: as §2
Mus musculus [23] = assay: Immunostimulatory activity in Kunming mouse implanted with mouse H22 cells assessed as increase in serum IL-2 level at 50 mg/kg, ig once daily for 12 days measured at 24 hrs post last dose by ELISA; format: functional, organism-based; outline: as §4
Mus musculus [24] = assay: Immunostimulatory activity in Kunming mouse implanted with mouse H22 cells assessed as increase in serum IL-6 level at 50 mg/kg, ig once daily for 12 days measured at 24 hrs post last dose by ELISA; format: functional, organism-based; outline: as §4
H22 [25] = assay: Antitumor activity against mouse H22 cells implanted in Kunming mouse assessed as tumor growth inhibition at 50 mg/kg, ig once daily for 12 days measured at 24 hrs post last dose relative to control; format: functional; conditions: H22, po, read-out: TGI; outline: as §5
Mus musculus [26] = assay: Immunostimulatory activity in Kunming mouse implanted with mouse H22 cells assessed as increase in serum IFNgamma level at 200 mg/kg, ig once daily for 12 days measured at 24 hrs post last dose by ELISA; format: functional, organism-based; outline: as §4
Mus musculus [27] = assay: Decrease in leukocyte infiltration in Kunming mouse implanted with mouse H22 cells at 50 to 200 mg/kg, ig once daily for 12 days measured at 24 hrs post last dose by hematoxylin and eosin staining based microscopic method; format: functional, organism-based; outline: as §2
Mus musculus [28] = assay: Immunosuppressive effect in Kunming mouse implanted with mouse H22 cells assessed as thymus index at 50 mg/kg, ig once daily for 12 days measured at 24 hrs post last dose (reference value: 0.13 +/- 0.06%); format: ADME, organism-based; conditions: in vivo, po
Mus musculus [29] = assay: Toxicity in Kunming mouse implanted with mouse H22 cells assessed as increase in body weight at 200 mg/kg, ig once daily for 12 days measured every 3 days during compound dosing; format: organism-based; conditions: in vivo, po; outline: as §1

## COc1c(O)cc2cc(C(=O)O)n(C)c2c1C1=c2cc(C(=O)O)[nH]c2=C(Cc2cc(C(=O)O)[nH]c2C(=O)O)C(=O)C1=O
Mus musculus [1]
  Activity: 8.2 g
H22 [2]
  Activity: Active
Mus musculus [3]
  Activity_index: 3.79%
Mus musculus [4]
  Activity: Non-Toxic
Mus musculus [5]
  Activity: Non-Toxic
Mus musculus [6]
  Activity: Active
H22 [7]
  Activity: Active
Mus musculus [8]
  Activity: Non-Toxic
Mus musculus [9]
  Activity_index: 0.48%
Mus musculus [10]
  Activity: Active
Mus musculus [11]
  Activity: Active
Mus musculus [12]
  Activity: Non-Toxic
H22 [13]
  Activity: Active
Mus musculus [14]
  Activity: Non-Toxic
H22 [15]
  TGI: Dose-dependent effect
Mus musculus [16]
  Activity: Active
Mus musculus [17]
  Activity_index: 0.16%
Mus musculus [18]
  Activity_index: 3.72%
Mus musculus [19]
  Activity_index: 0.48%
Mus musculus [20]
  Activity: Active
H22 [21]
  inhibition in vivo at 200 mg/kg: 35%
Mus musculus [22]
  Activity: Active
Mus musculus [23]
  Activity: Active
Mus musculus [24]
  Activity: Active
H22 [25]
  inhibition in vivo at 50 mg/kg: 32.3%
Mus musculus [26]
  Activity: Active
Mus musculus [27]
  Activity: Active
Mus musculus [28]
  Activity_index: 0.15%
Mus musculus [29]
  Activity: 7.56 g
